Bioassay records deposited in PubChem BioAssay by several laboratories.
Only some compounds are listed: those with a hit (about 1.1% of all), similar ones and a draw of the others.
NR2E3 ag-1: agonists of human NR2E3 nuclear receptor; 0.35% of 360,000 active; Q9Y5X4; CHO-S Gal4-NCOR/VP16-NR2E3 two-hybrid, luciferase; inhibition of corepressor binding, % at 3.98 µM;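 active means inhibition above the mean of all tested compounds plus 3 SD, cut at about 70% in these data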;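 further: higher means lower luciferase signal from less NR2E3 corepressor binding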
Target sequence (Q9Y5X4 whole entry, looked up, the tested form may be a part): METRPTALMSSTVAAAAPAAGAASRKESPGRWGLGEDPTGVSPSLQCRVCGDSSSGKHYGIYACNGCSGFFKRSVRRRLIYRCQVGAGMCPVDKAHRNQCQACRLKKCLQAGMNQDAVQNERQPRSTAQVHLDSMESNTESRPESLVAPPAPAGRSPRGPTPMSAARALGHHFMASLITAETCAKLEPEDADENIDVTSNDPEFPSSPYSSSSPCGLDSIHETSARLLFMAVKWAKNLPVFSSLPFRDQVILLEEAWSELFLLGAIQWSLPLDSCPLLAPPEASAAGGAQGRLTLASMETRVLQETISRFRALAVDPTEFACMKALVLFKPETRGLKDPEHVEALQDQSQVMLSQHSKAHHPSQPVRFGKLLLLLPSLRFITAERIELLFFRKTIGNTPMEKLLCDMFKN
HCV core dimer: blocks dimerization of HCV core protein; TR-FRET GST/Flag-core106 dimerization, 1536-well; inhibition, % at 5 µM; 0.33% of 300,000 active;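 active means inhibition above the mean of all tested compounds plus 3 SD, set per screening campaign, cut at about 45% in these data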
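Assay system: GST-tagged and Flag-tagged HCV core protein residues 1-106 / Times: compound-protein-antibody incubation 4 h at 22.5 °C / Signal: time-resolved FRET, ex 340 nm, em 617 and 671 nm / Evaluation: % inhibition based on acceptor/donor emission ratio / Benchmarks: wells lacking GST-core106 and wells with excess unlabelled core106 / Repeats: singlicate, one well per compound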
MT1-MMP act inh: MT1-MMP (human) activation inhibition | GFP/RFP ratio change, % at 20 µM | AID 651647 | P50281 | 0.061% of 360,000 active | HT1080 RFP-PRO-GFP cells, GFP/RFP ratio fluorescence, overnight; percent of plate control window, DMSO zero;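 active means GFP/RFP ratio change of at least 30% with cell ATP level not reduced by more than half and red fluorescence within 50% of control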
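Test system: HT1080 cells expressing an RFP-PRO-GFP fluorescent reporter construct / Compound dosing: single-point 20 µM compound, 1% DMSO / Schedule: cells overnight before dosing, compound overnight, 37 °C, 5% CO2 / Evaluation: GFP/RFP fluorescence ratio / Control set: DMSO and RFP-L50D-GFP cell wells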
NR2E3 ag-2: agonists of human nuclear receptor NR2E3; Q9Y5X4; GST-NR2E3/biotin-RetCOR TR-FRET, 1536-well; inhibition of corepressor binding, % at 4.78 µM; 0.12% of 320,000 active; AID 2300;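 active means percent inhibition above the cutoff of mean plus 3 SD of all tested compounds, set per screening campaign, cut at about 20% in these data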
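Material: NR2E3–RetCOR corepressor complex | Quantity: 1.35 nM GST-tagged NR2E3 final | Schedule: 5 h at 4 °C | Replication: Singlicate compound wells | Reagent: RetCOR corepressor, biotinylated, 7 nM | Controls: Biotin wells as high control, 0.6% DMSO wells as low control | Signal: TR-FRET, Eu(K)-anti-GST donor, streptavidin-D2 acceptor, ex 340, em 617/671 nm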
DAGLB inh: diacylglycerol lipase beta (human) inhibition | 0.059% of 340,000 active | HEK293T DAGLB membrane lysate, EnzChek fluorogenic substrate | Q8NCG7 | inhibition, % at 5.17 µM; in the data active means inhibition above about 34%
Vif imaging: HIV Vif inhibition; HEK293T cells, Vif self-association by quenched fluorescence, imaging, 24 h; inhibition, % at 7.49 µM; AID 602346; 0.35% of 340,000 active; in the data active means inhibition above about 50%, passing the limit was not always enough
NR2E3 ag confirm: NR2E3 agonism confirmed in two-hybrid assay; inhibition, % at 3.98 µM; 51% of 2,300 active; CHO-S mammalian two-hybrid NR2E3-NCOR, luciferase luminescence; shares compounds with NR2E3 ag-1;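 active means average inhibition above a cutoff equal to the mean inhibition of all tested compounds plus one SD, cut at about 70% in these data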
VP16 counter: reduces GAL4-VP16 reporter signal in NR2E3 counterscreen; 29% of 2,300 active; AID 624379; shares compounds with NR2E3 ag-1; inhibition, % at 3.98 µM; CHO-S GAL4-VP16 luciferase reporter, luminescence;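 active means mean inhibition above a cutoff equal to the average over all tested compounds plus one standard deviation, cut at about 70% in these data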;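 further: luciferase from a UAS reporter driven by GAL4-VP16 transactivation; higher means less reporter light so more repression of VP16 activity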
Of the large screens only hits and unclear results are named; the others gave an inactive call (follow-up assays come after a bar, where shown).

O=C1NC(SCCCF)=N/C1=C/c1ccc(-n2cncn2)cc1	none
Cc1ccccc1C(=O)Oc1cccc(Nc2ncnc3ccccc23)c1	NR2E3 ag-1 72 (no result: Vif imaging) | NR2E3 ag confirm inactive | VP16 counter inactive
Cc1nn(C)cc1CN1CCCC(C(=O)c2ccc(-c3ccccc3)cc2)C1 (stereo unspecified)	none
NS(=O)(=O)c1ccc(CCNC(=O)Cc2cccs2)cc1	none
CCc1cccc(OCC(=O)Nc2ccc(C)c(S(=O)(=O)N3CCCCCC3)c2)c1	none
CCCn1c(C)cc(C(=O)CN2C(=O)c3ccccc3S2(=O)=O)c1C	none (no result: HCV core dimer, NR2E3 ag-2, Vif imaging) | NR2E3 ag confirm inactive | VP16 counter inactive
CCOc1ccc(S(=O)(=O)n2cnc3cc(C)c(C)cc32)cc1	none | NR2E3 ag confirm 83.3 | VP16 counter 76.0
CC(C)(C)c1ccc(-n2ncc3c2CCCC3NC(=O)CN2CCOC2=O)cc1 (stereo unspecified)	none | NR2E3 ag confirm inactive | VP16 counter inactive
CCC(=O)N1c2ccc(S(=O)(=O)NCCc3ccc(C)cc3)cc2CC1C (stereo unspecified)	none
Cc1ccc(OCc2ccc(C(=O)NN)o2)c([N+](=O)[O-])c1	none
Cc1ccc(-c2nc(CS(=O)(=O)CC(=O)N3CCCCCC3)c(C)o2)cc1	none | NR2E3 ag confirm inactive | VP16 counter inactive
Cc1ccc(OCC(=O)c2cc(C)n(Cc3cccs3)c2C)c([N+](=O)[O-])n1	NR2E3 ag-1 84 | NR2E3 ag confirm 93 | VP16 counter 88
Cn1c(=O)c2c(ncn2CC(=O)Nc2cc(S(=O)(=O)N3CCCCC3)ccc2O)n(C)c1=O	none (no result: HCV core dimer, NR2E3 ag-2)
Cc1ccc2oc(/N=C(\N)NC(=O)C3CC3)nc2c1	none
COc1ccc(NC(=O)C(c2cc3ccccc3o2)n2c(=O)c(-c3cc4ccccc4[nH]3)nc3ccccc32)cc1 (stereo unspecified)	none (no result: NR2E3 ag-1, HCV core dimer, NR2E3 ag-2, DAGLB inh, Vif imaging)
CCCCn1c(N)c(N(CC(C)C)C(=O)C2=NN(c3ccccc3)C(=O)CC2)c(=O)[nH]c1=O	none (no result: HCV core dimer)
COc1ccc(S(=O)(=O)Nc2ccc(Cc3ccncc3)cc2)cc1OC	none | NR2E3 ag confirm 72 | VP16 counter inactive
O=c1[nH]c(C2CCN(S(=O)(=O)c3ccccc3C(F)(F)F)CC2)nc2c1nnn2Cc1cccc(F)c1	none
COc1cc(S(=O)(=O)n2cnc3ccccc32)ccc1Br	none
CC(C)N1CCc2c(sc(NC(=O)c3ccc4ccccc4c3)c2C(N)=O)C1	none
N#CC(=C(O)CN1CCN(c2ccccc2F)CC1)c1nc(-c2ccc(Cl)cc2)cs1	none (no result: HCV core dimer, NR2E3 ag-2)
CC=Cc1cc(OC)c2c(c1)C(C)C(c1ccc(O)c(OC)c1)O2 (stereo unspecified)	none (no result: HCV core dimer, NR2E3 ag-2)
CC1CC(O)C2C3(C)CCCC2(COC3=O)C12CCC1(CCOC1=O)O2 (stereo unspecified)	none (no result: HCV core dimer, NR2E3 ag-2, DAGLB inh)
Cc1nn(C2CCS(=O)(=O)C2)c2nc(C3CC3)cc(C(=O)Nc3ccc(C(N)=O)cc3)c12 (stereo unspecified)	none (no result: HCV core dimer, MT1-MMP act inh, NR2E3 ag-2)
Cc1nc2c(C(=O)NCCC(C)C)c[nH]n2c(=O)c1Cc1ccccc1F	NR2E3 ag-1 100.5 (no result: Vif imaging) | NR2E3 ag confirm 85.6 | VP16 counter inactive
CC(=O)N1CCc2cc(S(=O)(=O)CCC(=O)N(C)Cc3ccco3)ccc21	none
OCC1OC(n2ccc3c(NO)ncnc32)C(O)C1O (stereo unspecified)	NR2E3 ag-1 101.6 (no result: HCV core dimer, NR2E3 ag-2) | NR2E3 ag confirm 99.4 | VP16 counter 92.8
Cc1sc2ncnc(NCC(C)(C)N3CCOCC3)c2c1C	NR2E3 ag-1 91 | NR2E3 ag confirm 80 | VP16 counter inactive
CC(=O)Nc1ccc(SCC(=O)c2cc(C)n(-c3ccccc3)c2C)cc1	none (no result: Vif imaging) | NR2E3 ag confirm inactive | VP16 counter inactive
Cc1sc2ncnc(NCC3COc4ccccc4O3)c2c1C (stereo unspecified)	NR2E3 ag-1 92 | NR2E3 ag confirm 97 | VP16 counter 89
Nc1nc2ccc(Cl)cc2cc1C(=O)NCc1ccc(Oc2ccccc2)cc1	NR2E3 ag-1 95 (no result: HCV core dimer, NR2E3 ag-2, DAGLB inh, Vif imaging) | NR2E3 ag confirm 94 | VP16 counter 82
Nc1ncnc2c(C3OC(CO)C(O)C3O)c[nH]c12 (stereo unspecified)	NR2E3 ag-1 103 (no result: HCV core dimer, NR2E3 ag-2) | NR2E3 ag confirm 101 | VP16 counter 99
CC(=O)c1csc(CS(=O)(=O)c2ccccn2)n1	none
CCC(=O)N/C(=N/c1nc(C)cc(C)n1)Nc1cccc(OC)c1	none (no result: Vif imaging)
Cc1ccc(-c2csc3ncnc(Sc4nnc(CN5CCCCCC5=O)o4)c23)cc1	none | NR2E3 ag confirm inactive | VP16 counter inactive
O=C(Nc1ccc(NC(=O)c2ccco2)nc1)c1ccco1	none
Cc1cccnc1Nc1nc(-c2ccccn2)cs1	NR2E3 ag-1 77 | NR2E3 ag confirm 100 | VP16 counter inactive
Cc1ccc(OCc2ccc(C(=O)Nc3c(C)nn(Cc4c(F)c(F)c(F)c(F)c4F)c3C)o2)c([N+](=O)[O-])c1	none | NR2E3 ag confirm inactive | VP16 counter inactive
Cc1ccc2nc(SCC(=O)Nc3cc(C)on3)nc(=O)n2c1	none
S=C(NCCc1ccccc1)Nc1cccc2cnccc12	NR2E3 ag-1 74 | NR2E3 ag confirm 91 | VP16 counter 79
CCN(CC)c1ccc(/C=c2\sc3nc4ccccc4n3c2=O)c(O)c1	none (no result: HCV core dimer, NR2E3 ag-2) | NR2E3 ag confirm 79 | VP16 counter inactive
COc1cnc(-c2ccccn2)nc1N(C)C	none | NR2E3 ag confirm inactive | VP16 counter inactive
O=C(Cc1cccc2ccccc12)NCC(=O)N1CCN(Cc2cccc(C(F)(F)F)c2)CC1	none (no result: HCV core dimer) | NR2E3 ag confirm inactive | VP16 counter inactive
COc1ccc(CNS(=O)(=O)c2ccc3c(c2)CCN3C(=O)C2CC2)cc1	none | NR2E3 ag confirm inactive | VP16 counter inactive
Nc1nc2ccc(Cl)cc2cc1C(=O)NCCc1ccc(Cl)cc1Cl	none (no result: NR2E3 ag-1, HCV core dimer, NR2E3 ag-2, DAGLB inh, Vif imaging)
COc1ccc(OC)c2c1C(=O)C(Cl)=C(Cl)C2=O	NR2E3 ag-1 102 | NR2E3 ag confirm 99 | VP16 counter inactive
CCOc1ccc(S(=O)(=O)N2CCN(C(=O)c3cc(C4CC4)nn3-c3ccccc3)CC2)cc1	none (no result: HCV core dimer, NR2E3 ag-2)
CC(O)(c1cccnc1)c1nc(-c2cccc(C(F)(F)F)c2)cs1 (stereo unspecified)	none (no result: HCV core dimer, NR2E3 ag-2, DAGLB inh) | NR2E3 ag confirm inactive | VP16 counter inactive
O=S(=O)(c1ccc(Cl)cc1)N1CCN(c2ncnc3sccc23)CC1	NR2E3 ag-1 95.0 (no result: HCV core dimer, NR2E3 ag-2) | NR2E3 ag confirm 93.5 | VP16 counter 72.2
